From ChEMBL document CHEMBL3244180, “Synthesis of branched-chain apiosylpyrimidines and their inhibition of lymphocyte proliferation” (1978) come the findings set out here.

Calls of active or inactive are those of the source. The rule behind the calls is not given here.

Experiment [1] can be described thus: Immunosuppressive activity against PHA-stimulated proliferation in rat T-lymphocytes assessed as cell viability at 100 uM after 6 days by [3H]thymidine incorporation method relative to control. It counts as functional. The following applies: read-out: Activity. Put shortly:
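Rat lymphocytes incubated 6 days at 37 °C with 100 μM compound; result expressed as percentage of viable lymphocytes.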
(In general: Uptake of a labelled nucleoside into DNA is a usual measure of proliferation.)

Experiment [2] in a line: Immunosuppressive activity against PHA-stimulated proliferation in rat T-lymphocytes assessed as cell viability at 1 uM […] by [3H]thymidine incorporation method relative to control. It counts as functional. The conditions noted are these: read-out: Activity.
The test system of another experiment is T-cell. Briefly: Immunosuppressive activity against PHA-stimulated proliferation in rat T-lymphocytes assessed as cell viability at 0.01 to 0.1 uM […] by [3H]thymidine incorporation method relative to control. It counts as functional, cell-based.
In another experiment the test system is MGL8. Briefly: Growth inhibition of human MGL8 cells at 5 uM after 48 hrs. It counts as functional, cell-based. The essentials: (§1)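 MGL-8 lymphoblasts seeded at 22 × 10⁴ cells/mL in stationary suspension in RPMI 1640 with 10% fetal calf serum, penicillin and streptomycin; 48 h at 37 °C; cells counted by Coulter counter; growth expressed as % of untreated control; significance tested (p < 0.01).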

For the next experiment, the system named is Proteus vulgaris. Briefly: Antibacterial activity against Proteus vulgaris at 1 mg/ml. It counts as functional, organism-based. The essentials: (§2)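 Organisms grown on agar plates at 37 °C. Compound dissolved at 1 mg/mL in methanol, applied to a 2-cm disk, and the disk placed on agar streaked with the organism.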
The next experiment deals with Bacillus subtilis. In words: Antibacterial activity against Bacillus subtilis at 1 mg/ml. It counts as functional, organism-based. The essentials:
as §2

The test system of a further experiment is Serratia marcescens. Briefly: Antibacterial activity against Serratia marcescens at 1 mg/ml. It counts as functional, organism-based. The essentials: as §2
For another experiment, the system named is Candida albicans. In words: Antifungal activity against Candida albicans at 1 mg/ml. It counts as functional, organism-based. Put shortly: as §2
For another experiment, the system named is Ralstonia solanacearum. In words: Antibacterial activity against Pseudomonas solanacearum at 1 mg/ml. It counts as functional, organism-based. Put shortly: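 Agar disk diffusion: test compound at 1 mg/mL in methanol, applied to a 2-cm disk laid on agar plates streaked with the organism.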
A further experiment concerns Human alphaherpesvirus 2. Briefly: Antiviral activity against HSV2 infected in BHK cells assessed as reduction of viral plaque at 4 uM after 24 hrs. It counts as functional. The essentials: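 BHK confluent monolayers in 24-well trays; supernatant removed and 50 μL virus dilution added per well; 2 h at 37 °C, 5% CO2, 100% humidity with intermittent agitation. Eagle's medium containing tryptose phosphate broth and calf serum then added; viral plaques counted after 24 h.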

Experiment [3] can be described thus: Growth inhibition of human MGL8 cells at 500 uM after 48 hrs relative to control. It counts as functional. The following applies: MGL8, 48 h, read-out: GI. Put shortly:
as §1

The test system of another experiment is Escherichia coli. Briefly: Antibacterial activity against Escherichia coli at 1 mg/ml. It counts as functional, organism-based. The essentials: as §2
In the next experiment the test system is Micrococcus luteus. In words: Antibacterial activity against Sarcina lutea at 1 mg/ml. It counts as functional, organism-based. The essentials: as §2
For another experiment, the system named is Neurospora crassa. In words: Antifungal activity against Neurospora crassa at 1 mg/ml. It counts as functional, organism-based. Put shortly:
as §2

Experiment [4] relates to Saccharomyces pastorianus. Briefly: Antifungal activity against Saccharomyces pastorianus at 1 mg/ml. It counts as functional, organism-based. Put shortly: as §2
The subject of experiment [5] is Salmonella enterica subsp. enterica serovar Gallinarum. In words: Antibacterial activity against Salmonella gallinarum at 1 mg/ml. It counts as functional, organism-based. Put shortly: as §2
Experiment [6] can be described thus: Growth inhibition of human MGL8 cells at 50 uM after 48 hrs relative to control. It counts as functional. The conditions noted are these: MGL8, 48 h, read-out: GI. Put shortly:
as §1

The test system of another experiment is Pseudomonas aeruginosa. In words: Antibacterial activity against Pseudomonas aeruginosa at 1 mg/ml. It counts as functional, organism-based. The essentials:
as §2

In another experiment the test system is Staphylococcus aureus. Briefly: Antibacterial activity against Staphylococcus aureus at 1 mg/ml. It counts as functional, organism-based. Put shortly:
as §2

As for `Nc1ccn([C@@H]2O[C@H](CO)[C@@H](O)[C@@H]2O)c(=O)n1` [CYTARABINE], in [1], the viability at 100 µM was 76%. For the same molecule, in [2], the thymidine incorporation of control at 1 µM is 18%. Also, in the experiment on T-cell, the result was inactive.

For the molecule `Cc1cn([C@@H]2OC[C@@](O)(CO)[C@H]2O)c(=O)[nH]c1=O`, the “growth inhibition (GI)” value in the experiment with MGL8 is “inactive”. Further, the outcome with Proteus vulgaris, in the experiment with Bacillus subtilis, in the experiment on Serratia marcescens, in the experiment on Candida albicans, in the experiment on Ralstonia solanacearum and with Human alphaherpesvirus 2 was inactive. Also, the outcome (in the experiment on Escherichia coli; with Micrococcus luteus; in the experiment with T-cell; with Neurospora crassa; in experiment [4]; in experiment [5]) was inactive. Also, the result in the experiment with Pseudomonas aeruginosa and in the experiment with Staphylococcus aureus was inactive. Besides, the viability at 100 µM in [1] came to 89%. In addition, in experiment [2], the thymidine incorporation of control at 1 µM worked out at 56%. For the same molecule, the inhibition of growth at 500 µM in experiment [3] is 83%. Further, the inhibition of growth at 50 µM in [6] was 95%.

`Nc1ncnc2c1ncn2[C@@H]1OC[C@](O)(CO)[C@H]1O`: the viability at 100 µM in experiment [1] was 91%. For the same molecule, the thymidine incorporation of control at 1 µM in experiment [2] was found to be 159%. In addition, the outcome in the experiment on T-cell was inactive.

As to `O=c1ccn([C@@H]2OC[C@@](O)(CO)[C@H]2O)c(=O)[nH]1`, the “growth inhibition (GI)” value in the experiment with MGL8 is “inactive”. Also, the result in the experiment on Proteus vulgaris, with Bacillus subtilis, in the experiment with Serratia marcescens, with Candida albicans, with Ralstonia solanacearum and in the experiment with Human alphaherpesvirus 2 was inactive. For the same molecule, the result (in the experiment with Escherichia coli; in the experiment on Micrococcus luteus; with T-cell; in the experiment on Neurospora crassa; in experiment [4]; in experiment [5]) was inactive. In addition, the result in the experiment with Pseudomonas aeruginosa and with Staphylococcus aureus was inactive. Moreover, the viability at 100 µM in experiment [1] amounted to 90%. For the same molecule, the thymidine incorporation of control at 1 µM in [2] was 16%. The inhibition of growth at 500 µM in experiment [3] amounted to 72%. Besides, the inhibition of growth at 50 µM in experiment [6] amounted to 100%.

As to `O=c1[nH]c(=O)n([C@@H]2OC[C@@](O)(CO)[C@H]2O)cc1Br`, the “growth inhibition (GI)” value in the experiment on MGL8 is “inactive”. Besides, in the experiment with Human alphaherpesvirus 2, the result was inactive. The inhibition of growth at 500 µM in [3] came to 13%. Also, the inhibition of growth at 50 µM in [6] was 52%.

As for `O=c1[nH]c(=O)n([C@@H]2O[C@H](CO)[C@@H](O)[C@H]2O)cc1I`, in the experiment with MGL8, the “growth inhibition (GI)” value was “inactive”. The inhibition of growth at 500 µM in [3] was determined as 9%. Also, the inhibition of growth at 50 µM in experiment [6] turned out to be 32%.

Take `Nc1ncnc2c1ncn2[C@@H]1OC[C@@](O)(CO)[C@H]1O`: the viability at 100 µM in experiment [1] is 85%. The thymidine incorporation of control at 1 µM in experiment [2] came out at 14%. For the same molecule, the Activity in the experiment with Human alphaherpesvirus 2 came out at 42%.

For the molecule `Nc1ncnc2c1ncn2[C@@H]1O[C@H](CO)[C@@H](O)[C@@H]1O` [VIDARABINE], the viability at 100 µM in [1] is 94%. In addition, the thymidine incorporation of control at 1 µM in [2] stood at 71%.

`CC(=O)O[C@H]1[C@H](n2cc(Br)c(=O)[nH]c2=O)OC[C@@]12COC(=O)O2`: the result with Proteus vulgaris, with Bacillus subtilis, in the experiment on Serratia marcescens, in the experiment with Candida albicans, in the experiment on Ralstonia solanacearum and in the experiment with Escherichia coli was inactive. Moreover, the result (in the experiment with Micrococcus luteus; in the experiment on Neurospora crassa; in [4]; in [5]; in the experiment on Pseudomonas aeruginosa; in the experiment with Staphylococcus aureus) was inactive.

`O=c1[nH]c(=O)n([C@@H]2OC[C@@](O)(CO)[C@H]2O)cc1I`: the “growth inhibition (GI)” value in the experiment on MGL8 is “inactive”. Moreover, the result with Human alphaherpesvirus 2 was inactive. Besides, in experiment [3], the inhibition of growth at 500 µM was 6%. Moreover, the inhibition of growth at 50 µM in experiment [6] amounted to 24%.

Take `NC(=O)c1ncn([C@@H]2O[C@H](CO)[C@@H](O)[C@H]2O)n1` [RIBAVIRIN]: in experiment [2], the thymidine incorporation of control at 1 µM was determined as 127%.

Consider `CC(=O)O[C@H]1[C@H](n2cc(I)c(=O)[nH]c2=O)OC[C@@]12COC(=O)O2`, for which the outcome with Proteus vulgaris, in the experiment with Bacillus subtilis, in the experiment with Serratia marcescens, with Candida albicans, in the experiment on Ralstonia solanacearum and in the experiment on Escherichia coli was inactive. The result (in the experiment with Micrococcus luteus; in the experiment with Neurospora crassa; in experiment [4]; in experiment [5]; in the experiment on Pseudomonas aeruginosa; with Staphylococcus aureus) was inactive.

As for `O=c1[nH]c(=O)n([C@@H]2O[C@H](CO)[C@@H](O)[C@H]2O)cc1Br`, the “growth inhibition (GI)” value with MGL8 is “inactive”. In addition, in experiment [3], the inhibition of growth at 500 µM worked out at 11%. In experiment [6], the inhibition of growth at 50 µM is 40%.
